{"source": "ChEMBL document CHEMBL5042480", "about": "“3CL Protease Inhibitors with an Electrophilic Arylketone Moiety as Anti-SARS-CoV-2 Agents” (J Med Chem, 2022)", "key": {"[1]": {"test_system": "SARS-CoV-2", "assay": "Antiviral activity against SARS coronavirus 2 infected in African green monkey Vero cells assessed as blockade of viral proliferation at 25 uM incubated for 48 hrs by cytopathic effect assay", "type": "functional, organism-based", "details": "Severe acute respiratory syndrome coronavirus 2"}, "[2]": {"assay": "Inhibition of recombinant C-terminal His-tagged SARS coronavirus 1 3CL protease using Boc-Abu-Tle-Leu-Gln-AMC as substrate incubated for 5 mins by Cheng-Prusoff equation analysis", "parameters": "species or system Severe acute respiratory syndrome-related coronavirus"}, "[3]": {"assay": "Inhibition of recombinant C-terminal His-tagged SARS coronavirus 2 3CL protease using Boc-Abu-Tle-Leu-Gln-AMC as substrate incubated for 5 mins by Cheng-Prusoff equation analysis", "parameters": "species or system Severe acute respiratory syndrome coronavirus 2", "procedure,_shortened": "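His-tagged 3CLpro (8 ng/μL final) was assayed in 50 mM MOPS pH 7.2 with 10 mM NaCl, 1 mM EDTA and 0.01% Triton X-100. Substrate was 50 μM final (about Km) and DMSO 4% final. Inhibitor and substrate were preincubated 5 min at 37 °C, then enzyme was added and fluorescence (ex 360/em 460 nm) read for 10 min. At least 11 concentrations were tested; IC50 came from nonlinear regression and Ki from Cheng–Prusoff. n = 3.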"}, "[4]": {"assay": "Competitive inhibition of recombinant C-terminal His-tagged SARS coronavirus 2 3CL protease using Boc-Abu-Tle-Leu-Gln-AMC as substrate incubated for 5 mins by plate reader analysis", "parameters": "species or system Severe acute respiratory syndrome coronavirus 2", "procedure,_shortened": "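Competitive-inhibition kinetics: fluorogenic substrate at 15, 30, 45, 60 and 75 μM was combined with inhibitor at 0, 10, 20, 30, 40 and 50 nM, and product formation was monitored for 10 min. Data were analysed by Lineweaver–Burk plot and global fit to a competitive model. Three independent experiments were run.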"}}, "note": "Activity calls are given as the source filed them. The rule behind the calls is not given here."}
{"smiles": "CC(C)C[C@H](NC(=O)[C@@H](NC(=O)OCc1ccccc1)C(C)C)C(=O)N[C@@H](C[C@@H]1CCNC1=O)C(=O)c1nc2ccccc2s1", "values": [{"measurement": "Activity", "setting": "[1]", "value": "Active"}, {"measurement": "Ki", "setting": "[2]", "value": 4.1, "unit": "nM"}, {"measurement": "Ki", "setting": "[3]", "value": 14.5, "unit": "nM"}, {"measurement": "Ki", "setting": "[4]", "value": 19.8, "unit": "nM"}]}
